hERG protect: hERG (human) protection from proarrhythmic block. Q12809. CHO-hERG, FluxOR thallium flux, dofetilide IC70 present. activation (rescue from dofetilide block), less the hit threshold, % at 10 µM. 310,000 compounds, 0.51% hits;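 active = activation above the mean of controls blocked by dofetilide plus 5 SD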;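 note: thallium influx through hERG after potassium depolarization seen as dye fluorescence rise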
KCNQ1 inh: blocks the human KCNQ1 potassium channel. B-score at 10 µM. 310,000 compounds, 1.3% hits. AID 2642. CHO-K1 KCNQ1, FluxOR thallium flux fluorescence; hits give high values. P51787;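 active = compounds whose thallium flux B-score, printed positive for inhibition, exceeds three library SD while starting fluorescence stays within three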;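 note: channel opened by potassium depolarization with thallium stimulus after 20 min compound exposure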
KCNK3 inh: human KCNK3 channel inhibition, primary screen | 340,000 compounds, 0.84% hits | AID 602410 | B-score at 10 µM | CHO-KCNK3 thallium flux, FluxOR fluorescence; hits give low values;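 active = B-score under library mean minus 4 SD, starting fluorescence ratio at most library mean plus 5 SD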;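 note: more negative B-score means stronger inhibition of thallium flux through KCNK3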
Target sequence (O14649 whole entry, looked up): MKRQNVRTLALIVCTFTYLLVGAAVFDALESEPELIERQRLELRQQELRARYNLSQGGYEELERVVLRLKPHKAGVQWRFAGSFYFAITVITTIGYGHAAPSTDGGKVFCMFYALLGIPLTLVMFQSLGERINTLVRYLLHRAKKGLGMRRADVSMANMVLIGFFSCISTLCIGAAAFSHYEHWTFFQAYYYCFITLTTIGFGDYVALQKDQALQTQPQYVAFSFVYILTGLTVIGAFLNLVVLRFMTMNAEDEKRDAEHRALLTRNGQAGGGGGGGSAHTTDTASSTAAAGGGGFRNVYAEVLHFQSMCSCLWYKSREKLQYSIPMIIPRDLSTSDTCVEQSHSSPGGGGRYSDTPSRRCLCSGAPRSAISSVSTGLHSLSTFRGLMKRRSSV
KCNQ1 pot: potentiates or activates the human KCNQ1 potassium channel. AID 2648. CHO-K1 KCNQ1, thallium flux FluxOR fluorescence; hits give high values. 310,000 compounds, 0.35% hits. B-score at 10 µM. P51787;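 active = fluorescence ratio B-score, a plate-corrected score, at least three library SD, with initial intensity B-score within 5 SD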
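System: CHO-K1 cells stably expressing KCNQ1 / Medium: assay buffer for compound exposure, DMSO matched across wells / Reagent: thallium- and potassium-containing depolarizing buffer / Compound: one concentration, matched DMSO / Incubation: 20 min compound pretreatment at room temperature / Measured by: kinetic FluxOR fluorescence, 10 s baseline plus 110 s post-stimulus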
KCNK9 block: blocks the human KCNK9 two-pore domain potassium channel. B-score at 10 µM. HEK293 KCNK9, FluxOR thallium flux fluorescence; hits give low values. 310,000 compounds, 1.2% hits. Q9NPC2;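 active = ratio B-score over 3 SD below the library mean, with starting fluorescence within 5 SD of its mean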;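 note: negative B-score means less thallium flux so channel inhibition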
Target sequence (Q9NPC2 whole entry, looked up, the tested form may be a part): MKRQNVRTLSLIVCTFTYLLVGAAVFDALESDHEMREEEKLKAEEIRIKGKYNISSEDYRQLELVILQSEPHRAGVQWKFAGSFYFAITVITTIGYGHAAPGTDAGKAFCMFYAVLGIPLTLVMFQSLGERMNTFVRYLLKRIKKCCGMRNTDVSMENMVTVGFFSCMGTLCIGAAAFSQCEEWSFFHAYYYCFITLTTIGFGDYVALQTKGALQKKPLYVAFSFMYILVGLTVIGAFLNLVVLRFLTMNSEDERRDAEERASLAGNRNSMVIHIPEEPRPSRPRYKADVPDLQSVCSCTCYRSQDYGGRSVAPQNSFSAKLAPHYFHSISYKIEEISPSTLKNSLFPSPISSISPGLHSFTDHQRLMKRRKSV
KCNK3 confirm: confirmation of human KCNK3 two-pore domain potassium channel inhibitors. ratio percent of control, % at 10 µM. AID 651638. 2,400 compounds, 99% hits. CHO-KCNK3 thallium flux, FluxOR fluorescence; 0% buffer, 100% carvedilol maximal block. shares compounds with KCNK3 inh;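 active = ratio percent of control, averaged over triplicates, above buffer control mean plus 5 SD, cut at about 64% in these data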;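 note: ratio is the fluorescence rise from min to max over baseline after thallium stimulus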
KCNK3 noninduced: counter-screen for KCNK3 inhibitors: effect in non-induced cells; shares compounds with KCNK3 inh; non-induced KCNK3 parental cells, FluxOR thallium flux; hits give low values; thallium flux ratio (lower = more inhibition) at 10 µM; 2,400 compounds, 40% hits; AID 651747;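 active = thallium flux ratio, averaged over three wells, more than 5 SD below the buffer control mean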;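 note: host cells are CHO cells without KCNK3 induction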
Of the large screens only hits and unclear results are named; the others gave an inactive call (follow-up assays come after a bar, where shown). Shown are actives, neighbours in structure and some others; about 3.1% of the full set was active somewhere.

COCCC(=O)N1CCCC(C(=O)c2ccc3c4c(cccc24)CC3)C1 (centres undefined)	KCNK3 inh -11 | KCNK3 confirm 86 | KCNK3 noninduced 0.15
CCOc1ccccc1/C=N/NC(=O)Cc1csc(Nc2cccc(C(F)(F)F)c2)n1	KCNK3 inh -8.7 | KCNK3 confirm 131 | KCNK3 noninduced 0.15
CCCCN1CN(S(=O)(=O)c2ccc(OC)cc2)c2nc3ccccc3nc21	KCNK3 inh -8.9 | KCNK3 confirm 90 | KCNK3 noninduced inactive
CC(c1nc2ccccc2n1Cc1ccccc1)N1CCCCC1 (centres undefined)	none
CCC(C(=O)O/N=C(\N)c1ccc(Cl)cc1)c1ccccc1 (centres undefined)	KCNK3 inh -10.2, KCNK9 block -6.63 | KCNK3 confirm 108.0 | KCNK3 noninduced inactive
Cc1onc(-c2ccccc2)c1C(=O)OCC(=O)Nc1ccccc1	none (no result: hERG protect, KCNQ1 inh, KCNQ1 pot, KCNK9 block)
Cc1cccc(C(=O)c2cnc3ccccc3c2-c2ccccc2)c1	KCNK3 inh -11, KCNK9 block -6.7 | KCNK3 confirm 129 | KCNK3 noninduced 0.14
Cc1ccc(-c2ccc(SCC(=O)N3CCc4ccccc43)nn2)cc1	none (no result: KCNK3 inh)
CSc1ccccc1C(=O)NCCCn1ccnc1	none
CCOc1ccc(-c2nc(CSCC(=O)N3CCN(c4cccc(OC)c4)CC3)c(C)o2)cc1	KCNK3 inh -12 | KCNK3 confirm 138 | KCNK3 noninduced 0.15
Oc1ccc(/C=N/N(c2ccccc2)c2ccccc2)c(O)c1O	none
COc1ccc(NC(=S)N(CCc2c(C)[nH]c3ccc(C)cc23)Cc2cccnc2)cc1	KCNK3 inh -12, KCNK9 block -6.9 | KCNK3 confirm 96 | KCNK3 noninduced 0.15
O=C(Nc1ccc2c(c1)Cc1ccccc1-2)c1ccccc1F	none
Cc1ccccc1C(=O)NCC(=O)OC(C)C(=O)NCc1ccco1 (centres undefined)	none
Cc1cccc(N2CCN(CC(O)COc3ccc(Cl)cc3)CC2)c1 (centres undefined)	none
CCCS(=O)(=O)c1c(S(=O)(=O)CCC)c2c(C(N)=O)cccn2c1C(=O)c1ccc(F)cc1	KCNK3 inh -8.96 | KCNK3 confirm 108.7 | KCNK3 noninduced inactive
CCN1N=C(c2ccccc2)Cn2c1nc1ccccc12	KCNK3 inh -9.4 | KCNK3 confirm 88 | KCNK3 noninduced inactive
Clc1cccc2c1Sc1ccccc1CC2N1CCNCC1 (centres undefined)	none
Nc1ccc(Cl)c(-c2nc3ncccc3o2)c1	KCNK3 inh -11 | KCNK3 confirm 88 | KCNK3 noninduced inactive
O=C(COc1ccccc1Cc1ccccc1)Nc1cccnc1	none (no result: hERG protect, KCNQ1 inh, KCNQ1 pot, KCNK9 block)
COc1ccc(C(=O)NC(=S)N2CCCCC2)cc1	none
CCN(Cc1ccncc1)C(=O)c1ccc(Br)o1	none
COCCOC(=O)C1=C(C)N=C2SCCC(=O)N2C1/C=C/c1ccccc1 (centres undefined)	KCNK3 inh -13.5 | KCNK3 confirm 105.0 | KCNK3 noninduced 0.157
COC(=O)c1ccc(C(c2c(C)n(C)n(-c3ccccc3)c2=O)c2c(C)n(C)n(-c3ccccc3)c2=O)cc1	none
Cc1cccc(-c2nnc(SC(C)C(=O)N3CCOCC3)o2)c1 (centres undefined)	none
CSCCC(NC(=O)c1ccc(Cl)cc1Cl)C(=O)NCC(c1cccs1)N(C)C (centres undefined)	none (no result: hERG protect, KCNQ1 inh, KCNQ1 pot, KCNK9 block)
CCN(CC(=O)Nc1ccc2c(c1)OCCO2)C(=O)c1cccc(OCC(C)C)c1	none
COc1ccc(-c2cc3ccccc3[nH]2)cc1	none
COC(=O)CN(c1nc(C)c(Br)c(OC)n1)S(=O)(=O)c1ccc(C)cc1	none
C=CCn1c(SCC(=O)c2cccs2)nc2sc(C)c(C)c2c1=O	KCNK3 inh -9.5 | KCNK3 confirm 115 | KCNK3 noninduced 0.15
O=C(Cn1[nH]c(=O)c2ccccc2c1=O)NCCN1C(=O)S/C(=C\c2ccccc2)C1=O	none (no result: hERG protect, KCNQ1 inh, KCNQ1 pot, KCNK9 block)
CCCn1c(=O)c2c(C(=O)OCC)cc(-c3ccco3)nc2n(CCC)c1=O	none
COc1ccccc1CNC(=O)COC(=O)COc1ccccc1Cc1ccccc1	none
Cc1ccc(C(=O)NCCSCc2ccccc2)cc1[N+](=O)[O-]	none
Cc1onc(-c2ccccc2)c1-c1nnc(-c2ccccc2C(F)(F)F)o1	none
CCCSc1nc(N2CCOCC2)c2c(c1C#N)CC(C)(C)SC2	KCNK3 inh -9.5 | KCNK3 confirm 128 | KCNK3 noninduced 0.12
CC(=Nc1ccc(Br)cc1)c1sc2ccccc2c1O	KCNK3 inh -11 | KCNK3 confirm 131 | KCNK3 noninduced inactive
CCSc1nc2ccccc2c(=O)n1CCc1ccc(OC)c(OC)c1	KCNK3 inh -9.4 | KCNK3 confirm 98 | KCNK3 noninduced inactive
CCCCCCCCCCCNC(=O)c1ccoc1C	KCNK3 inh -8.9 | KCNK3 confirm 96 | KCNK3 noninduced inactive
Cc1nonc1C1CCCN1Cc1cn[nH]c1-c1ccc(-c2ccccc2)cc1 (centres undefined)	KCNK3 inh -8.9, KCNK9 block -7 | KCNK3 confirm 102 | KCNK3 noninduced inactive
CC(C)(C)Nc1nc(SCc2ccccc2)nc(N2CCOCC2)n1	KCNK3 inh -9.4 | KCNK3 confirm 103 | KCNK3 noninduced 0.16
c1ccc(CN2CCC(Nc3nc(-c4cccs4)nc4ccccc34)CC2)cc1	KCNK3 inh -10 | KCNK3 confirm 126 | KCNK3 noninduced 0.14
COc1ccc(-c2ccc(OC)c([C@H]3[C@@H]4C=CCC[C@@]4(C)C(=O)N3Cc3ccccc3)c2)cc1OC	none
CCCOc1cc(C)c(Cl)cc1S(=O)(=O)N(CC)CC	KCNK3 inh -11.2 | KCNK3 confirm 99.3 | KCNK3 noninduced inactive
Cc1onc(-c2ccc3c(c2)OCO3)c1-c1ccc2[nH]ccc2c1	KCNK3 inh -9.5 | KCNK3 confirm 95 | KCNK3 noninduced inactive
O=C(/C=C/c1ccc(N2CCCCC2)c([N+](=O)[O-])c1)c1ccc(O)cc1	KCNK3 inh -11, KCNK9 block -7.8 | KCNK3 confirm 123 | KCNK3 noninduced inactive
COc1ccc(CC2(CO)CCN(Cc3nc(C(C)C)cs3)CC2)cc1	none
O=C(COC(=O)c1cc(S(=O)(=O)N2CCCC2)ccc1O)Nc1ccc(F)cc1F	none (no result: hERG protect, KCNQ1 inh, KCNQ1 pot, KCNK9 block)
CCOC(=O)c1ccc(N2C(=O)c3n[nH]c(C)c3C2c2ccco2)cc1 (centres undefined)	none
O=C1CC(N2CCN(S(=O)(=O)c3ccc(Cl)cc3)CC2)C(=O)N1CCc1ccccc1 (centres undefined)	none
Cc1c(N2C(=O)/C(=C/C3CC=CCC3)SC2=S)c(=O)n(-c2ccccc2)n1C (centres undefined)	none
CCCN1C(=O)/C(=C/c2cc(C)n(C)c2C)SC1=Nc1ccc(OC)cc1	KCNK3 inh -11 | KCNK3 confirm 101 | KCNK3 noninduced 0.15
O=C(Nc1cccc(S(=O)(=O)c2cccc(NC(=O)c3ccco3)c2)c1)c1ccco1	KCNK3 inh -9.4 | KCNK3 confirm 136.3 | KCNK3 noninduced 0.143
O=c1c(NCCc2ccccc2)c(-c2ccccc2)c1=O	none
Cc1cccc(C(=O)Nc2cccc(OC(=O)c3cccc(C)c3)c2)c1	KCNK3 inh -9.79, KCNK9 block -7.91 | KCNK3 confirm 111.3 | KCNK3 noninduced 0.153
CCOC(=O)c1ccc(NC(=O)CSc2nnc(CCc3ccc(C)o3)n2-c2ccccc2)cc1	KCNK3 inh -17 | KCNK3 confirm 90 | KCNK3 noninduced inactive
